Key:
Assay type in all cases: functional
BL13/0 = assay: Concentration to inhibit growth of BL13/0 cell lines; settings: Homo sapiens
Summary of the method: (§1)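 Human tumor lines grown as monolayers in RPMI 1640 with 10% FCS plus penicillin/streptomycin, at 37 °C under 7.5% CO₂, 5% O₂, 85% N₂. Cells were seeded at 5000 per well and left 24 h, then exposed for 96 h at 37 °C to complexes (saline-dissolved, final 0–200 μM). Viability was read by MTT (570 nm) or SRB (570 nm) against untreated controls, with 4 or 6 replicates. IC50 was taken from dose–response curves.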

DU-145 = assay: Concentration to inhibit growth of DU145 cell lines; settings: Homo sapiens; summary of the method: as §1
PC-9 = assay: Concentration to inhibit growth of PC9 cell lines; settings: Homo sapiens; summary of the method: as §1
[1] = Concentration to inhibit growth of PC9-cisR cell lines; settings: Homo sapiens; PC-9; summary of the method: as §1

8,8-Platinum dichloro-7-ethyl-(6S)-1,7-diazoniabicyclo[4.2.1]nonane
Mean IC50 (BL13/0): 19 µM | Mean IC50 (DU-145): 21.3 µM | Mean IC50 (PC-9): 31 µM | Mean IC50 [1]: 79.7 µM

8,8-Platinumdichloro-7-ethyl-(6R)-1,7-diazoniabicyclo[4.2.1]nonane
Mean IC50 (BL13/0): 7.4 µM | Mean IC50 (DU-145): 9.5 µM | Mean IC50 (PC-9): 20 µM | Mean IC50 [1]: 44 µM

CISPLATIN
Mean IC50 (BL13/0): 1.9 µM | Mean IC50 (DU-145): 1.8 µM | Mean IC50 (PC-9): 1.4 µM | Mean IC50 [1]: 11.7 µM

8,8-Platinumdichloro-7-methyl-(6S)-1,7-diazoniabicyclo[4.2.1]nonane
Mean IC50 (BL13/0): 11.7 µM | Mean IC50 (DU-145): 10.1 µM | Mean IC50 (PC-9): 13.7 µM | Mean IC50 [1]: 38.3 µM

8,8-platinumdichloro-(6R)-1,7-diazoniabicyclo[4.2.1]nonane
Mean IC50 (BL13/0): 1.3 µM | Mean IC50 (DU-145): 2.9 µM | Mean IC50 (PC-9): 5.9 µM | Mean IC50 [1]: 16 µM

8,8-Platinumdichloro-7,7-dimethyl-(6R)-1,7-diazoniabicyclo[4.2.1]nonane
Mean IC50 (BL13/0): 7.7 µM | Mean IC50 (DU-145): 7.3 µM | Mean IC50 (PC-9): 13.5 µM | Mean IC50 [1]: 29.3 µM

8,8-Platinumdichloro-7,7-dimethyl-(6S)-1,7-diazoniabicyclo[4.2.1]nonane
Mean IC50 (BL13/0): 10.2 µM | Mean IC50 (DU-145): 11.5 µM | Mean IC50 (PC-9): 11.8 µM | Mean IC50 [1]: 28.7 µM

From ChEMBL document CHEMBL1130197, “Preparation, characterization, DNA binding, and in vitro cytotoxicity of the enantiomers of the platinum(II) complexes N-methyl-, N-ethyl- and N,N-dimethyl-(R)- and -(S)-3-aminohexahydroazepinedichloroplatinum(II)” (1997)
